Experimental data published in ChEMBL document CHEMBL3352289, “Potent and selective MAO-B inhibitory activity: amino- versus nitro-3-arylcoumarin derivatives” (Bioorg Med Chem Lett, 2015).

Legend:
[1] = target: T1, Amine oxidase [flavin-containing] A (Homo sapiens, UniProt P21397); assay: Inhibition of human recombinant MAOA expressed in BTI-TN-5B1-4 cells using p-tyramine substrate assessed as reduction in H2O2 production; assay type: cell-based
T1 sequence (P21397 whole entry): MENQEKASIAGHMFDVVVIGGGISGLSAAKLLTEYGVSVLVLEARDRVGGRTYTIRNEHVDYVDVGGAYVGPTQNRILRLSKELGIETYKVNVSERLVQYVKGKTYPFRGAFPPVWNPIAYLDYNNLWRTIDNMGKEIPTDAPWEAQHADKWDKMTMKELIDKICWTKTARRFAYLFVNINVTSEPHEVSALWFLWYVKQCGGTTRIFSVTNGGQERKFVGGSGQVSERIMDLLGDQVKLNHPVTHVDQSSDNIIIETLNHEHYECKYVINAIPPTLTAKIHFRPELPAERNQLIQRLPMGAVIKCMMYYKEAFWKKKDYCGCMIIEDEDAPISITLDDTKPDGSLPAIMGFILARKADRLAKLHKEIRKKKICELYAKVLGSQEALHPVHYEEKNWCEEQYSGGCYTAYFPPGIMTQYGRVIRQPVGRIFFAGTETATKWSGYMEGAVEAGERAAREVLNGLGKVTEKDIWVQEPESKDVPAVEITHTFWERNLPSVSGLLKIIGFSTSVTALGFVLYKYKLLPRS

[2] = target: T1, Amine oxidase [flavin-containing] A; assay: Inhibition of human recombinant MAOA expressed in BTI-TN-5B1-4 cells using p-tyramine substrate assessed as reduction in H2O2 production at 100 uM; assay type: cell-based; details: bti-tn-5b1-4, 100 µM
[3] = target: T2, Amine oxidase [flavin-containing] B (Homo sapiens, UniProt P27338); assay type: cell-based, BTI-TN-5B1-4
T2 sequence (P27338 whole entry): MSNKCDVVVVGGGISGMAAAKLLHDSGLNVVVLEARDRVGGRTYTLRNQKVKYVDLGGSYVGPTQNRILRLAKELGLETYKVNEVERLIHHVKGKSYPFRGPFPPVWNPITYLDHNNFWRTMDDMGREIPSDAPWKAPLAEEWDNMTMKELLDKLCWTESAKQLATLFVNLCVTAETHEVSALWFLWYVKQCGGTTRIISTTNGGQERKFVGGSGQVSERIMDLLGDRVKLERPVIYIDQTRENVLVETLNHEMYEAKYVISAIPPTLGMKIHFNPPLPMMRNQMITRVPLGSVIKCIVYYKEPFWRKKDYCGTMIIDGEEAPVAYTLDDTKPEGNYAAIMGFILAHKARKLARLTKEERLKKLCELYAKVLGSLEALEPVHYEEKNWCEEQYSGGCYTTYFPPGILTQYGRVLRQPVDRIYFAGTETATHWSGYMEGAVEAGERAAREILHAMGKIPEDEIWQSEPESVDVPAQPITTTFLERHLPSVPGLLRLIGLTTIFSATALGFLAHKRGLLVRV

Homo sapiens = species: Homo sapiens; assay: Selectivity index, ratio of IC50 for human recombinant MAOA to IC50 for human recombinant MAOB
Summary of the method: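 Ratio of IC50 (hMAO-A) to IC50 (hMAO-B). Both come from the Amplex Red/p-tyramine H2O2 assay with recombinant insect-cell microsomal isoforms. Each IC50 is the mean of five experiments. Where an IC50 was not reached at the highest concentration tested (100), that IC50 was taken as greater than 100.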

[4] = Octanol/water partition coefficient, log P of the compound; assay type: physicochemical
[5] = target: T1, Amine oxidase [flavin-containing] A; assay: Reversible inhibition of human recombinant MAOA expressed in BTI-TN-5B1-4 cells assessed as AUF/t ratio at 20 nM by effective dilution method relative to untreated control; assay type: cell-based; design: scale not given: the % may be the effect or the level left; details: BTI-TN-5B1-4, human; read-out: Activity
[6] = Permeability by PAMPA method; assay type: ADME; details: read-out: Peff
Summary of the method: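 PAMPA-BBB assay. A PVDF filter was coated with porcine brain lipid in dodecane (20 mg/mL). Compound at 100 µg/mL in PBS pH 7.4/ethanol 70:30 was placed in the donor wells, with the same buffer in the acceptor wells. Plates were incubated 240 min at 25 °C, and acceptor concentration was read by UV-vis at five wavelengths, four wells, ≥3 runs, mean ± SD. Ten reference drugs validated each run.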

[7] = target: Amine oxidase [flavin-containing] B (Homo sapiens) (UniProt P27338); assay: Reversible inhibition of human recombinant MAOB expressed in BTI-TN-5B1-4 cells assessed as AUF/t ratio at 2.5 nM by effective dilution method relative to untreated control; design: scale not given: the % may be the effect or the level left; details: BTI-TN-5B1-4, human
[8] = target: T2, Amine oxidase [flavin-containing] B; assay: Inhibition of human recombinant MAOB expressed in BTI-TN-5B1-4 cells using p-tyramine substrate assessed as reduction in H2O2 production at 100 uM; assay type: cell-based; details: bti-tn-5b1-4, 100 µM
Summary of the method: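 Microsomal hMAO-B from BTI-TN-5B1-4 insect cells infected with recombinant baculovirus. Enzyme, dosed to oxidise 165 pmol p-tyramine/min, was preincubated with drug in 0.05 M sodium phosphate pH 7.4 (DMSO ≤1%) for 15 min at 37 °C. Reaction started with Amplex Red, 1 U/mL HRP and 1 mM p-tyramine. Resorufin fluorescence (ex 545/em 590 nm) read over 15 min at 37 °C, minus enzyme-free background, versus vehicle control.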

| SMILES | IC50 ([1]; bti-tn-5b1-4) | inhibition (INH) [2] | IC50 ([3]; read-out: IC50) | Ratio IC50 (Homo sapiens) | logP [4] | activity at 0.02 µM [5] | IC50 ([1]; read-out: IC50) | Papp [6] | activity at 0.0025 µM [7] | IC50 ([3]; bti-tn-5b1-4) | inhibition (INH) [8] |
| --- | --- | --- | --- | --- | --- | --- | --- | --- | --- | --- | --- |
| Cc1ccc2oc(=O)c(-c3cccc(N)c3)cc2c1 | Not Active | Not Active | 2.2 nM | > 50000 | 3.21 |  |  |  |  |  |  |
| Cc1ccc2oc(=O)c(-c3ccc(N)cc3)cc2c1 | Not Active | Not Active | 4.1 nM | > 25000 | 3.24 |  |  |  |  |  |  |
| Cc1ccc2oc(=O)c(-c3ccccc3N)cc2c1 | Not Active | Not Active | 2170 nM | > 46 | 3.6 |  |  |  |  |  |  |
| C#CCN(C)[C@H](C)Cc1ccccc1 [SELEGILINE] |  |  |  |  |  | 8.51% |  |  |  |  |  |
| Cc1ccc2oc(=O)c(-c3ccc([N+](=O)[O-])cc3)cc2c1 |  |  | 2.1 nM | 2090 | 4.12 |  | 4180 nM | 10.5 ×10⁻⁶ cm/s | 80% |  |  |
| Cc1ccc2oc(=O)c(-c3cccc([N+](=O)[O-])c3)cc2c1 | Not Active | Not Active | 6 nM | > 16700 | 4.1 |  |  |  |  |  |  |
| O=C(NCCN1CCOCC1)c1ccc(Cl)cc1 [MOCLOBEMIDE] |  |  |  |  | 1.68 |  |  |  |  | Not Active | Not Active |
| Cc1ccc2oc(=O)c(-c3ccccc3[N+](=O)[O-])cc2c1 | Not Active | Not Active | 5520 nM | > 18 | 4.07 |  |  |  |  |  |  |
